According to ChEMBL document CHEMBL4837261, “Optimization of TopoIV Potency, ADMET Properties, and hERG Inhibition of 5-Amino-1,3-dioxane-Linked Novel Bacterial Topoisomerase Inhibitors: Identification of a Lead with In Vivo Efficacy against MRSA” (J Med Chem, 2021):
≈ marks a conversion by molar mass, not a printed value.

What was measured:
[1] = Kinetic solubility of the compound at pH 7.4 buffer; format: physicochemical; conditions: read-out: Kinetic_solubility
How it was run: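 Kinetic aqueous solubility was measured in buffer at pH 7.4.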

[2] = Metabolic stability in CD1 mouse microsomes assessed as half life; format: ADME, Microsome
Staphylococcus aureus [3] = test: Antibacterial activity against methicillin-resistant Staphylococcus aureus USA300 by CLSI method; format: functional
Enterobacter cloacae = test: Antibacterial activity against Enterobacter cloacae isolates by CLSI method; format: functional
Cytochrome P450 2B6 = Cytochrome P450 2B6 (Homo sapiens, UniProt P20813); test: Inhibition of CYP2B6 (unknown origin); format: ADME
HepG2 = test: Cytotoxicity against human HepG2 cells; format: cell-based
How it was run: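 THP-1, HepG2 and HeLa cells were exposed to compound from 128 to 0.0625 μg/mL. IC50 was obtained by nonlinear regression of the inhibition curves.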

Nav1.5 (late current) = Nav1.5 (late current) (Homo sapiens, UniProt Q14524); test: Inhibition of recombinant human Nav1.5 late expressed in human HEK293 cells at 100 uM in presence of ATXII by automated Qpatch clamp assay relative to contro; format: ADME, cell-based; conditions: HEK293 cells expressing recombinant human Nav1.5
Staphylococcus aureus [4] = test: Antibacterial activity against Staphylococcus aureus harbouring GyrA D83N mutant by CLSI method; format: functional
[5] = Permeability of the compound from apical to basolateral side in human Caco-2 cells; format: ADME, cell-based; conditions: read-out: permeability
Nav1.5 = Nav1.5 (Homo sapiens, UniProt Q14524); test: Inhibition of recombinant human Nav1.5 expressed in human HEK293 cells at 100 uM measured at peak current by automated Qpatch clamp assay relative to control; format: ADME, cell-based; conditions: HEK293 cells expressing recombinant human Nav1.5
CYP2C9 = CYP2C9 (Homo sapiens, UniProt P11712); test: Inhibition of CYP2C9 (unknown origin) at 10 uM relative to control; format: ADME
[6] = Cmax in ICR (CD-1) mouse at 50 mg/kg, po measured up to 1440 mins by LC-MS/MS analysis; format: ADME, organism-based; design: route oral, dose 50 mg/kg, time <=1440; conditions: in vivo
How it was run: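 Male ICR (CD-1) mice, 22 ± 2 g, given the free base in DMSO/Solutol HS-15/0.9% NaCl (5/5/90, v/v/v), IV at 10 mg/kg or PO at 50 mg/kg; 24 mice per route, three per timepoint. Plasma was taken by cardiac puncture at 3–1440 min (IV) or 10–1440 min (PO), measured by LC-MS/MS, and parameters were derived by noncompartmental analysis.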

Staphylococcus aureus [7] = test: Antibacterial activity against methicillin-resistant Staphylococcus aureus ATCC 33591 infected in iv dosed CD1 mouse model of septicemia assessed as mouse survival at 25 to 50 mg/kg, iv administered 0.5 to 3.5 hrs post injection measured for 7 days relative to control; format: functional; conditions: dose 25-50 mg/kg; time 7 day
Enterococcus faecalis = test: Antibacterial activity against vancomycin-resistant Enterococcus faecalis by CLSI method; format: functional
Staphylococcus aureus [8] = test: Antibacterial activity against Staphylococcus aureus 3527 by CLSI method; format: functional
[9] = Tmax in ICR (CD-1) mouse at 50 mg/kg, po measured up to 1440 mins by LC-MS/MS analysis; format: ADME, organism-based; conditions: in vivo
How it was run: (§1)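 Male ICR (CD-1) mice, 22 ± 2 g, given free base in DMSO/Solutol HS-15/0.9% NaCl (5/5/90) at 50 mg/kg PO or 10 mg/kg IV. Three mice per timepoint, 8 timepoints. Plasma taken by cardiac puncture at 10–1440 min (PO) or 3–1440 min (IV). Measured by LC-MS/MS, with parameters from noncompartmental analysis.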

[10] = Oral bioavailability in ICR (CD-1) mouse at 50 mg/kg measured up to 1440 mins by LC-MS/MS analysis; format: ADME, organism-based; conditions: in vivo; how it was run: as §1
Pseudomonas aeruginosa = test: Antibacterial activity against Pseudomonas aeruginosa isolates by CLSI method; format: functional
CYP2C19 = CYP2C19 (Homo sapiens, UniProt P33261); test: Inhibition of CYP2C19 (unknown origin) at 10 uM relative to control; format: ADME
hERG (KCNH2) = hERG (KCNH2) (Homo sapiens, UniProt Q12809); test: Inhibition of recombinant human ERG expressed in CHO-K1 cells at 100 uM at -80 mV holding potential tail current by automated Qpatch clamp assay relative to control; format: ADME, cell-based; conditions: CHO-K1 cells expressing recombinant human ERG
Cytochrome P450 2C9 = Cytochrome P450 2C9 (Homo sapiens, UniProt P11712); test: Inhibition of CYP2C9 (unknown origin); format: ADME
DNA gyrase [11] = molecular target: DNA gyrase (Staphylococcus aureus, UniProt P0A0K8+P20831); test: Inhibition of Staphylococcus aureus Gyrase supercoiling activity assessed as reduction in supercoiling pBR322 DNA by measuring relaxation by bromophenol blue staining based TAE gel method; format: protein-complex assay
[12] = molecular target: T1, DNA gyrase (Staphylococcus aureus) (UniProt P0A0K8+P20831); test: Inhibition of Staphylococcus aureus DNA Gyrase assessed as reduction in supercoiling pBR322 DNA by measuring induction of single strand breaks by ethidium bromide staining based agarose gel electrophoresis; format: protein-complex assay; conditions: dose 1-100 µM
How it was run: (§2)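 Gyrase-mediated cleavage of negatively supercoiled pBR322 ran for 30 min at 37 °C with compound at 0.5–200 μM. Single- and double-strand break products were quantified from gel lane fluorescence, corrected for differential emission of supercoiled versus linear DNA.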

Kv4.3 (KCND3) [13] = molecular target: T2, Kv4.3 (KCND3) (Homo sapiens, UniProt Q9UK17); test: Inhibition of recombinant human Kv4.3 expressed in human HEK293 cells at 100 uM measured at end current by automated Qpatch clamp assay relative to control; format: ADME, cell-based; conditions: HEK293 cells expressing recombinant human Kv4.3
Klebsiella pneumoniae = test: Antibacterial activity against Klebsiella pneumoniae isolates by CLSI method; format: functional
[14] = molecular target: Sodium channel protein type 5 subunit alpha (Homo sapiens, UniProt Q14524); test: Activation of recombinant human Nav1.5 late expressed in human HEK293 cells assessed as activation of late current at 100 uM by automated Qpatch clamp assay relative to control; format: ADME, cell-based; conditions: hek293, 100 µM
Cytochrome P450 2C8 = Cytochrome P450 2C8 (Homo sapiens, UniProt P10632); test: Inhibition of CYP2C8 (unknown origin); format: ADME
DNA gyrase [15] = molecular target: DNA gyrase (Staphylococcus aureus, UniProt P0A0K8+P20831, D83N); test: Inhibition of Staphylococcus aureus DNA Gyrase D83N mutant assessed as reduction in supercoiling pBR322 DNA by measuring relaxation by bromophenol blue staining based TAE gel method
[16] = molecular target: T1, DNA gyrase (Staphylococcus aureus); test: Inhibition of Staphylococcus aureus DNA Gyrase assessed as reduction in supercoiling pBR322 DNA by measuring induction of double strand breaks by ethidium bromide staining based agarose gel electrophoresis; format: protein-complex assay; conditions: dose 1-100 µM; how it was run: as §2
[17] = Metabolic stability in human microsomes assessed as half life; format: ADME, Microsome
How it was run: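 Run at RTI International. Covers plasma protein binding (mouse, human; percent free), CACO-2 permeability and efflux, and microsomal stability (mouse and human microsomes) giving half-life.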

Kv4.3 (KCND3) [18] = molecular target: T2, Kv4.3 (KCND3); test: Inhibition of recombinant human Kv4.3 expressed in human HEK293 cells at 100 uM measured at peak current by automated Qpatch clamp assay relative to control; format: ADME, cell-based; conditions: HEK293 cells expressing recombinant human Kv4.3
Cytochrome P450 2D6 = Cytochrome P450 2D6 (Homo sapiens, UniProt P10635); test: Inhibition of CYP2D6 (unknown origin); format: ADME
Sequence of Cytochrome P450 2D6 (P10635 whole entry): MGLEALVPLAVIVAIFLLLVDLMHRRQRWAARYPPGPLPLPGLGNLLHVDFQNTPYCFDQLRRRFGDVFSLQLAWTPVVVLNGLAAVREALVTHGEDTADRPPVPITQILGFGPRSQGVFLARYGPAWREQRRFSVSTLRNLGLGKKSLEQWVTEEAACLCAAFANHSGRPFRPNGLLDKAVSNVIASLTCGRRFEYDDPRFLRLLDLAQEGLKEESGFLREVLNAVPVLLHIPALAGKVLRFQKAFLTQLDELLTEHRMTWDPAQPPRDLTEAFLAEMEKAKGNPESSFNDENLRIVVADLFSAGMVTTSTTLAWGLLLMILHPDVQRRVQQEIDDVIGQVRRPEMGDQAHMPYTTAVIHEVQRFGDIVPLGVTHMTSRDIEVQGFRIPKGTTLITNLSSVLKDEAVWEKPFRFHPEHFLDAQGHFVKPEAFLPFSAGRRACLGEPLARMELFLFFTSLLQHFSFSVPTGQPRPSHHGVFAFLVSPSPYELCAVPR

T2 sequence (Q9UK17 whole entry): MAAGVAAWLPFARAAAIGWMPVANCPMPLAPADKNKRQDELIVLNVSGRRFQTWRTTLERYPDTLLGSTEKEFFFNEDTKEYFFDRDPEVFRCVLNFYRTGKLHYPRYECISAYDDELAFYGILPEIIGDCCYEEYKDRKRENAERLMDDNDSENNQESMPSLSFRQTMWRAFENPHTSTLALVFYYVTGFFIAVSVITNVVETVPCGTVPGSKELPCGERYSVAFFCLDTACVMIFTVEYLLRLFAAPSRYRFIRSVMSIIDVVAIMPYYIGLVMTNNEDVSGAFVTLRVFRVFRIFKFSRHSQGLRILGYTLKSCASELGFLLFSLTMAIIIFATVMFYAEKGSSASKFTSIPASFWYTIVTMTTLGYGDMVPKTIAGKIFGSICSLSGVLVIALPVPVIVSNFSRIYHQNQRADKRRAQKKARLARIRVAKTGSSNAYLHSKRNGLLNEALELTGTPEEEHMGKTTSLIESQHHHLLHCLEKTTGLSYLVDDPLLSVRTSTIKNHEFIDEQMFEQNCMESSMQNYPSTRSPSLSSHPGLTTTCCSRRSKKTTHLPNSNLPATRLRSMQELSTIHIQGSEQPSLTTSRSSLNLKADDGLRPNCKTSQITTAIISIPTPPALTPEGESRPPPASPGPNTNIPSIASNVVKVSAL
Sequence of Cytochrome P450 2B6 (P20813 whole entry): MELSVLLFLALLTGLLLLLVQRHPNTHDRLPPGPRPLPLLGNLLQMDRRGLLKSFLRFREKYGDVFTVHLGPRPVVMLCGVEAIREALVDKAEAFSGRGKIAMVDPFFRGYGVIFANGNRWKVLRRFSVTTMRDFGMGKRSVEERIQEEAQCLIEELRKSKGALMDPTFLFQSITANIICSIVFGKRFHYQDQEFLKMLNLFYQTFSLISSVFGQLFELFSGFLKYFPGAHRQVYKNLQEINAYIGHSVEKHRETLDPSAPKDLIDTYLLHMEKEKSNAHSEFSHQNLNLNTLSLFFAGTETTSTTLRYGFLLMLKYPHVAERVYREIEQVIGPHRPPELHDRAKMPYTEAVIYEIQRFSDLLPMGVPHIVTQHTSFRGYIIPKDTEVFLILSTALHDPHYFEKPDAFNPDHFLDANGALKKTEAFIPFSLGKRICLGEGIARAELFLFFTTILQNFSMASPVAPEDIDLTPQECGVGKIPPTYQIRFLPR
Sequence of Nav1.5 (late current) (Q14524 whole entry): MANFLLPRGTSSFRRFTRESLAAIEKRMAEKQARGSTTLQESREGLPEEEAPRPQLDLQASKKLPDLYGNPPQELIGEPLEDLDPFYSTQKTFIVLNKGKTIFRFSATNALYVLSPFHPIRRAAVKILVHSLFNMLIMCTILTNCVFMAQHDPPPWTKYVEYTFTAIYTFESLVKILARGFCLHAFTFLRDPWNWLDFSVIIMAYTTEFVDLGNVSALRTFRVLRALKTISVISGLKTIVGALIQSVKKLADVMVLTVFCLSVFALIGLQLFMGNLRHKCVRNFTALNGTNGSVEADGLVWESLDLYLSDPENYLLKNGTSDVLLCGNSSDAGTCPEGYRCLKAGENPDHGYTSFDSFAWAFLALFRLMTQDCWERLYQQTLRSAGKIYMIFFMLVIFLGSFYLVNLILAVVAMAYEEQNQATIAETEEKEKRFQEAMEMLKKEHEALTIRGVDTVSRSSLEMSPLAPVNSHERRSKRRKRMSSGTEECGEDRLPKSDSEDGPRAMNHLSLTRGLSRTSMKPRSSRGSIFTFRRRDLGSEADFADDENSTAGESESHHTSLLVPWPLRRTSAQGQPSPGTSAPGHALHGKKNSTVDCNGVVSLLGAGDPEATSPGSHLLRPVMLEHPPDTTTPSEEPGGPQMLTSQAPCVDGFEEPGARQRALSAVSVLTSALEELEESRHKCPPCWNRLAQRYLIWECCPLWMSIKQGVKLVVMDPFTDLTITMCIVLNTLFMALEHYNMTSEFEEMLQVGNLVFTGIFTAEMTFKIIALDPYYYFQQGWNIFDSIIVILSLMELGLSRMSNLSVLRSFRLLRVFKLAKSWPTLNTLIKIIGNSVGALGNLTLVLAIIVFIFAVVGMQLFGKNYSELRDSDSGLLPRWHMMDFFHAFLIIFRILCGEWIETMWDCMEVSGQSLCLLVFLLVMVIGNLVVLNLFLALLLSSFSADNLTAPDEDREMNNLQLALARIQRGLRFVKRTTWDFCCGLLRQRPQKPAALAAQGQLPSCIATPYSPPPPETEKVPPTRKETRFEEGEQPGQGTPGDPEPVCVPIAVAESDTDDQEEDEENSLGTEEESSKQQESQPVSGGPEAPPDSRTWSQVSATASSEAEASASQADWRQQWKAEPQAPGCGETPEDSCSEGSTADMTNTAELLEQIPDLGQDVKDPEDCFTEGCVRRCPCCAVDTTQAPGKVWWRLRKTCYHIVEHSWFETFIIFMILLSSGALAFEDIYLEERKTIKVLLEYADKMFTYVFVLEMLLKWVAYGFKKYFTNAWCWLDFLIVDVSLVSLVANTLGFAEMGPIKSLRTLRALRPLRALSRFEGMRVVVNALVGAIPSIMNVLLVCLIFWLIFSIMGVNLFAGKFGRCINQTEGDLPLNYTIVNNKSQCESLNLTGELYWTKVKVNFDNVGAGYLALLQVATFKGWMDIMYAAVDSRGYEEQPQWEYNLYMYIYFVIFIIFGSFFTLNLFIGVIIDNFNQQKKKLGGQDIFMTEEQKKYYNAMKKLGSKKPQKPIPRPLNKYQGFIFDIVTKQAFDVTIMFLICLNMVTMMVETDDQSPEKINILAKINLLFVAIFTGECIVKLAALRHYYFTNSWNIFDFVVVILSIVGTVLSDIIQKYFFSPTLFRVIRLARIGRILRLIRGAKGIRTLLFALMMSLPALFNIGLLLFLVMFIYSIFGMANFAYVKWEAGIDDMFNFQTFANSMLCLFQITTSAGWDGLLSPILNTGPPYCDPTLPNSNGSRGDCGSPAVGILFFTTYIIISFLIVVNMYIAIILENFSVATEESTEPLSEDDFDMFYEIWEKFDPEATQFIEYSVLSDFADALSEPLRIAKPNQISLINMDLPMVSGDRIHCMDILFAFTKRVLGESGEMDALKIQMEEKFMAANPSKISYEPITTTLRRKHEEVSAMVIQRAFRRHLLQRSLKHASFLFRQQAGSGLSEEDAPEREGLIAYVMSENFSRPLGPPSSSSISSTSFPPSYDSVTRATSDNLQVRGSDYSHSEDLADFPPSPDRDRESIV
Sequence of hERG (KCNH2) (Q12809 whole entry): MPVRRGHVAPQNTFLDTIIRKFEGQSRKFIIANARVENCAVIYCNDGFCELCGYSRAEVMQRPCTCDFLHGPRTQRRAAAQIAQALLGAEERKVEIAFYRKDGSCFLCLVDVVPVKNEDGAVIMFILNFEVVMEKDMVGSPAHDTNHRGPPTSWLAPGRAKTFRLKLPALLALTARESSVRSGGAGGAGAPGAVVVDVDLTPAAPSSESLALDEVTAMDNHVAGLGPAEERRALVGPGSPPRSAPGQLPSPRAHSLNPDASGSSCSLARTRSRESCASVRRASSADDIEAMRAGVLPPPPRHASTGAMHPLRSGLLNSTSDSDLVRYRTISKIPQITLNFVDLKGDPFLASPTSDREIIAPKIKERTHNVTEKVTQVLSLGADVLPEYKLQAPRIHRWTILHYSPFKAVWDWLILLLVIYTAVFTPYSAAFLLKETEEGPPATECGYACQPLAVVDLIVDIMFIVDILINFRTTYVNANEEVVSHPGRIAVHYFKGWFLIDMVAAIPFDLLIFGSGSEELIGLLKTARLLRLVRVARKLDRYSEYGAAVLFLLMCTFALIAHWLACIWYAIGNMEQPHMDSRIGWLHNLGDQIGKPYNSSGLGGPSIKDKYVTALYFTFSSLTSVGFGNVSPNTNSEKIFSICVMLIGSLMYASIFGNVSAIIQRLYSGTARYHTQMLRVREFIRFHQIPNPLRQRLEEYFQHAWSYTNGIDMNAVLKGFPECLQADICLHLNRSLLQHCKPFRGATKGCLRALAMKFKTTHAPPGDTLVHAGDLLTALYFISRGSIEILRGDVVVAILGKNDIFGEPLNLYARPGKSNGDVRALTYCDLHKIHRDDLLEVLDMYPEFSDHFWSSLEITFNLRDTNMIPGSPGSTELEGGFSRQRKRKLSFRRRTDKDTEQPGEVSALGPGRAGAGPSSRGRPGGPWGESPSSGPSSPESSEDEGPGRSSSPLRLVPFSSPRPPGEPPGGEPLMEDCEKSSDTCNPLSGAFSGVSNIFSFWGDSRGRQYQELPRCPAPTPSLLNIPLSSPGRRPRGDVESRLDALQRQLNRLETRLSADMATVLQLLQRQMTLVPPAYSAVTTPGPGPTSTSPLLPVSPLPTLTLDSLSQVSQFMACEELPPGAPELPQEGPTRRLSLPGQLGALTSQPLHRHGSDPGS

## COc1ccc2ncc(F)c(C[C@H](O)[C@H]3OC[C@H](NCc4cc5c(nn4)OCCS5)CO3)c2n1
[1]
  solubility kinetic: 61.4 µM (≈ 30.1 µg/mL)
[2]
  half-life: 52 min
Staphylococcus aureus [3]
  MIC: 0.25 µg/mL (≈ 0.511 µM)
Enterobacter cloacae
  MIC50: > 64 µg/mL
Cytochrome P450 2B6
  IC50: > 10 µM
HepG2
  IC50: > 125 µM
Nav1.5 (late current)
  inhibition at 100 µM: < 25%
Staphylococcus aureus [4]
  MIC: 4 µg/mL (≈ 8.17 µM)
[5]
  Papp A→B: 5.68 ×10⁻⁶ cm/s
Nav1.5
  inhibition at 100 µM: < 25%
CYP2C9
  inhibition at 10 µM: > 50%
[6]
  Cmax: 7020 ng/mL
Staphylococcus aureus [7]
  Survival: 100%
Enterococcus faecalis
  MIC50: 0.25 µg/mL (≈ 0.511 µM)
  MIC90: 1 µg/mL (≈ 2.04 µM)
Staphylococcus aureus [8]
  MIC: 0.25 µg/mL (≈ 0.511 µM)
[9]
  Tmax: 10.2 min
[10]
  bioavailability: 49%
Pseudomonas aeruginosa
  MIC50: > 64 µg/mL
CYP2C19
  inhibition at 10 µM: > 50%
hERG (KCNH2)
  inhibition at 100 µM: < 25%
Cytochrome P450 2C9
  IC50: > 10 µM
DNA gyrase [11]
  IC50: 0.22 µM
[12]
  Activity: Dose-Dependent Effect
Kv4.3 (KCND3) [13]
  inhibition at 100 µM: < 25%
Klebsiella pneumoniae
  MIC50: > 64 µg/mL
[14]
  Activity: < 25%
Cytochrome P450 2C8
  IC50: > 10 µM
DNA gyrase [15]
  IC50: 15 µM
[16]
  Activity: Dose-Dependent Effect
[17]
  half-life: 94 min
Kv4.3 (KCND3) [18]
  inhibition at 100 µM: < 25%
Cytochrome P450 2D6
  IC50: > 10 µM
